Test results from PubChem BioAssay.
The source made the active and inactive calls.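 How the source made its calls, unless noted: active means viability at or below 10% of carrier control in both of two separate runs; inconclusive means viability at or below 10% in only one of the two runs; inactive means the rest.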

Key:
[1] = Her2 expression decrease, cell viability multiplex – SKBR3 breast tumor cells, AlphaScreen, ATP viability, primary screen (AID 461;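 active means Her2 level under about 52% in both replicate screens, with viability over 70% of control, limit read from the data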;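 on Her2 level: lower value means less Her2 protein in the cells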;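 on viability: percent of carrier control wells set as 100% viability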); settings: SKBR3 Her2 protein level, 18-24 h, measured here: SKBR3 viability, ATP luminescence, at 10 µM
[2] = biological target: Receptor tyrosine-protein kinase erbB-2 (Homo sapiens) (UniProt P04626); assay: as above; settings: 18-24 h, at 10 µM, stronger effect = lower value
Receptor tyrosine-protein kinase erbB-2 (Homo sapiens), sequence (P04626 whole entry, looked up): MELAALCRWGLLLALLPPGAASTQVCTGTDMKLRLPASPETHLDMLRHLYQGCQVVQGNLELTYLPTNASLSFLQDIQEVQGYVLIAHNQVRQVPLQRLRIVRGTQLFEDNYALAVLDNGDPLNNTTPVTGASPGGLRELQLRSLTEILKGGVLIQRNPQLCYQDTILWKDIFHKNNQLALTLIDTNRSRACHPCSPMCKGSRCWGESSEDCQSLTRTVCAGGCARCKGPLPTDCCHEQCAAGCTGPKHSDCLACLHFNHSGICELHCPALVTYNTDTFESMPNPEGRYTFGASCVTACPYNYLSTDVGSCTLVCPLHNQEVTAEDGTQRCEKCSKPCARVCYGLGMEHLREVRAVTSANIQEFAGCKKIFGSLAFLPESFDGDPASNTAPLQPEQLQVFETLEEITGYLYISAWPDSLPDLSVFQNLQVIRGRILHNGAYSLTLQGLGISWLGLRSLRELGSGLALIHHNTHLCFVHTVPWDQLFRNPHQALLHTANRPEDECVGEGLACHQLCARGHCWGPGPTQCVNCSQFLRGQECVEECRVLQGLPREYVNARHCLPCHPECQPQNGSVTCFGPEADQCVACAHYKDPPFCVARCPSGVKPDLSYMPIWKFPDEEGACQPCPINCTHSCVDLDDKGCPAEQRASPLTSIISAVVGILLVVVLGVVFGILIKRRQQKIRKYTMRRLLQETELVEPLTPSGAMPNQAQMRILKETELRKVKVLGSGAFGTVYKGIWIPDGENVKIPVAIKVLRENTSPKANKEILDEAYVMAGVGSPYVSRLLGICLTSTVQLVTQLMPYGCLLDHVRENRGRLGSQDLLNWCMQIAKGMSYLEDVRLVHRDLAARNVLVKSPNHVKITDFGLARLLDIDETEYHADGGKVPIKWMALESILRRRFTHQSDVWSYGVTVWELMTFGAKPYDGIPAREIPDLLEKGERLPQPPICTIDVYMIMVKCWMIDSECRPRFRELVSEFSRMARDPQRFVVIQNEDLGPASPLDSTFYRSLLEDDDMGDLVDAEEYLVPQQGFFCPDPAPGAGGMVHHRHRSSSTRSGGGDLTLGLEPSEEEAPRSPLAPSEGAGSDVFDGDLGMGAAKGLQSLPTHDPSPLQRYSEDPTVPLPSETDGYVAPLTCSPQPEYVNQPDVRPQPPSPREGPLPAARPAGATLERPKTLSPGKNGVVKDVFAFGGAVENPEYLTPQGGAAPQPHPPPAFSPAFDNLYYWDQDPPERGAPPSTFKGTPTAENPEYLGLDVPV

[3] = reduced viability of SK-BR-3 breast cancer cells – cell-based, 24 h, human, pilot screen (AID 572); settings: SK-BR-3 viability, CellTiter-Glo luminescence, at 10 µM, stronger effect = lower value;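 further: compound exposure lasted between 18 and 24 h rather than exactly 24 h; 100% = carrier-treated control wells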
[4] = HUVEC growth inhibition – cell-based, human, primary screen (AID 575;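 active means viability at or below 30% in both replicate assays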;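 further: 100% = median of untreated cell wells with 0.1% DMSO on each plate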); settings: HUVEC proliferation, CellTiter-Glo luminescence, 72 h; at 10 µM; stronger effect = lower value
How it was run: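 Test system: HUVEC primary cells. Quantity: 1250 endothelial cells in each well. Dosing: single-point 10 µM, DMSO 0.1% final. Incubation: 72 h treatment at 37 °C. Measured by: CTG luminescence. Control set: DMSO cell controls and MePR drug controls. Plate: collagen-coated 384-well format.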

[5] = H69AR cell proliferation blockers – human, duplicate replicates, primary screen (AID 580;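 active means viability at or under a set limit in both replicates, limit being median viability minus 3 SD, cut at about 48% in these data, passing the limit was not always enough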;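 further: 100% = mean luminescence of untreated wells and 0% = no signal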); settings: H69AR lung tumor cells viability, ATP luminescence, 72 h; at 10 µM; stronger effect = lower value
[6] = MRP1 drug-resistance reversers in H69AR cells – cell-based, doxorubicin co-treatment, pilot screen (AID 601;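 active means viability loss from added drug above about 55%, and viability with drug at most 40%, in both replicates, limit read from the data, passing the limit was not always enough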); settings: CellTiter-Glo, 72 h, at 10 µM; for differential viability (reversal): stronger effect = higher value
[7] = yeast transport mutant growth inhibition pilot in 384-well plates, post-Golgi transport modulator project (AID 636; in the data active means inhibition above about 31%); settings: absorbance 615 nm, about 18 h, stronger effect = higher value
[8] = growth suppression of yeast trafficking mutant, preliminary HTS, modulators of trafficking downstream of Golgi apparatus project, 1536-format plate, OD 615 nm (AID 637; in the data active means inhibition above about 30%); settings: yeast transport mutant growth, absorbance 615 nm, 18 h; stronger effect = higher value
[9] = H69AR cells + 2 uM doxorubicin, measured here: viability with 2 uM doxorubicin, stronger effect = lower value
[10] = H69AR cells, compound alone cytotoxicity

SMILES | viability [1] | Her2 level [2] | viability [3] | viability [4] | viability [5] | differential viability (reversal) ([6]; H69AR cells + 2 uM doxorubicin) | viability [6, 9] | viability [6, 10] | inhibition [7] | inhibition [8]
COc1cccc(OC)c1C(=O)Nc1ccc(CN2CCCCC2)cc1 | 98.5% | 84% (inactive) | 98.5% (inactive) | 102% (inactive) | 89.4% (inactive) | 8.96% (inactive) | 80.4% | 89.4% | -0.66% (inactive) | -2.06% (inactive)
CCOC(=O)C1CCCN(c2c(NCc3ccco3)c(=O)c2=O)C1 (stereo not given) | 94% | 108% (inactive) | 94% (inactive) | 83.3% (inactive) | 94.3% (inactive) | 11.7% (inactive) | 82.6% | 94.3% | 2% (inactive) | -6.07% (inactive)
COc1ccc(Cl)cc1N1CC(c2nc3ccccc3[nH]2)CC1=O (stereo not given) | 97.5% | 104% (inactive) | 97.5% (inactive) | 98% (inactive) | 104% (inactive) | 7.82% (inactive) | 96.3% | 104% | -3.21% (inactive) | 2.17% (inactive)
C=CCn1c(SCC(=O)c2ccc(OC)cc2)nnc1C(C)NC(=O)c1cccs1 (stereo not given) | 102% | 88.5% (inactive) | 102% (inactive) | 90.9% (inactive) | 87% (inactive) | -5.4% (inactive) | 92.4% | 87% | -0.26% (inactive) | 7.67% (inactive)
O=C(c1cccs1)N1CCN=C1SCc1ccccc1 | 120% | 74.5% (inactive) | 120% (inactive) | 60.8% (inactive) | 90.4% (inactive) | 6.13% (inactive) | 84.2% | 90.4% | 3.51% (inactive) | -0.66% (inactive)
COc1ccccc1CNC(=O)N[C@@H](Cc1ccccc1)C(=O)O | 102% | 80% (inactive) | 102% (inactive) | 114% (inactive) | 93.2% (inactive) | 12.2% (inactive) | 81% | 93.2% | -5.81% (inactive) | 10.5% (inactive)
O=C(NCCCn1ccnc1)c1cnn2c1NC(c1ccccc1)CC2C(F)(F)F (stereo not given) | 93.5% | 139% (inactive) | 93.5% (inactive) | 88.5% (inactive) | 105% (inactive) | 1.64% (inactive) | 103% | 105% | -0.26% (inactive) | -15% (inactive)
Cc1nc2ccc(NC(=O)N3CCSCC3)cc2s1 | 89.5% | 107% (inactive) | 89.5% (inactive) | 108% (inactive) | 94.3% (inactive) | -5.83% (inactive) | 100% | 94.3% | 1.84% (inactive) | 8.89% (inactive)
CC(=O)Nc1ccc(S(=O)(=O)NCc2cn3c(C)csc3n2)cc1 | 116% | 106% (inactive) | 116% (inactive) | 107% (inactive) | 102% (inactive) | 20.4% (inactive) | 81.3% | 102% | -8.31% (inactive) | -3.02% (inactive)
CCOc1ccc2nc(SCc3ccc(C(=O)OC)o3)[nH]c2c1 | 77% | 87.5% (inactive) | 77% (inactive) | 89.5% (inactive) | 109% (inactive) | 12.7% (inactive) | 96.4% | 109% | -0.4% (inactive) | -2.42% (inactive)
CCCSc1nc2c(cnn2-c2ccc(Cl)cc2)c(=O)[nH]1 | 106% | 89.5% (inactive) | 106% (inactive) | 98.1% (inactive) | 79% (inactive) | -3.71% (inactive) | 82.7% | 79% | -6.23% (inactive) | 0.95% (inactive)
CC1NC(=O)NC1CCCCCC(=O)NCCc1ccccc1 (stereo not given) | 112% | 80% (inactive) | 112% (inactive) | 90.4% (inactive) | 93.3% (inactive) | 7.38% (inactive) | 85.9% | 93.3% | -5.07% (inactive) | 0.79% (inactive)
CCn1nnnc1SCC(=O)Nc1nnc(C(C)C)s1 | 88.5% | 84.5% (inactive) | 88.5% (inactive) | 103% (inactive) | 92.2% (inactive) | 2.35% (inactive) | 89.8% | 92.2% | -4.4% (inactive) | 3.11% (inactive)
COc1ccc(/C(O)=C2/C(=O)C(=O)N(CCCN(C)C)C2c2ccc(Cl)cc2)cc1OC (stereo not given) | 101% | 97.5% (inactive) | 101% (inactive) | 103% (inactive) | 103% (inactive) | -1.86% (inactive) | 105% | 103% | 0.4% (inactive) | -3.39% (inactive)
COC(=O)c1sc2ccccc2c1NC(=O)c1cccs1 | 97.5% | 99.5% (inactive) | 97.5% (inactive) | 82.1% (inactive) | 82.1% (inactive) | -17.2% (inactive) | 99.3% | 82.1% | -2.08% (inactive) | -5.87% (inactive)
O=C(NC1CC1)C1CCN(c2ccc(S(=O)(=O)N3CCOCC3)cc2)CC1 | 92.5% | 138% (inactive) | 92.5% (inactive) | 83% (inactive) | 94.7% (inactive) | 17.1% (inactive) | 77.7% | 94.7% | -0.13% (inactive) | -10% (inactive)
O=C(CSc1nnc(C2CC2)n1Cc1ccccc1)c1ccc(S(=O)(=O)N2CCOCC2)cc1 | 120% | 92% (inactive) | 120% (inactive) | 95% (inactive) | 86.9% (inactive) | 12.5% (inactive) | 74.4% | 86.9% | -1.82% (inactive) | 6.72% (inactive)
CCCC(=O)N1c2ccccc2NC2=C(C(=O)CCC2)C1c1ccc(F)cc1 (stereo not given) | 98.5% | 78% (inactive) | 98.5% (inactive) | 96.9% (inactive) | 91.6% (inactive) | -0.1% (inactive) | 91.7% | 91.6% | -0.14% (inactive) | 3.81% (inactive)
COc1ccc(-n2c(=O)[nH]cc(C(=O)Nc3ccc(NC(C)=O)cc3)c2=O)cc1 | 100% | 106% (inactive) | 100% (inactive) | 98.8% (inactive) | 96.1% (inactive) | 0.385% (inactive) | 95.7% | 96.1% | -3.78% (inactive) | 0% (inactive)
CCOC(=O)c1c(N)sc(C(=O)N2CCOCC2)c1C | 127% | 115% (inactive) | 127% (inactive) | 103% (inactive) | 98.9% (inactive) | 1.31% (inactive) | 97.6% | 98.9% | -7.07% (inactive) | -1.75% (inactive)
CCOC(=O)CC12CN3CN(C1)CC(CC(=O)OCC)(C3)C2=O | 94% | 86% (inactive) | 94% (inactive) | 89.1% (inactive) | 98.3% (inactive) | 3.54% (inactive) | 94.7% | 98.3% | -5.95% (inactive) | 0.49% (inactive)
OCc1nc(CO)n(Cc2ccccc2)n1 | 85.5% | 84% (inactive) | 85.5% (inactive) | 88.7% (inactive) | 102% (inactive) | -5.83% (inactive) | 108% | 102% | -1.05% (inactive) | -0.48% (inactive)
CCCN1CCN(CCCNC(=O)C2CCCN(c3nc4ccc(OCC)cc4s3)C2)CC1 (stereo not given) | 85.5% | 118% (inactive) | 85.5% (inactive) | 74.8% (inactive) | 87.3% (inactive) | -1.46% (inactive) | 88.8% | 87.3% | -5.39% (inactive) | 0.83% (inactive)
Cc1cc(=O)oc2cc(Oc3ncccn3)ccc12 | 98% | 106% (inactive) | 98% (inactive) | 101% (inactive) | 83% (inactive) | -6.5% (inactive) | 89.4% | 83% | -8.4% (inactive) | 16.7% (inactive)
Cn1c(=O)c2nc(Cl)n(Cc3ccc(Cl)cc3Cl)c2n(C)c1=O | 96% | 75% (inactive) | 96% (inactive) | 105% (inactive) | 88.3% (inactive) | 12.5% (inactive) | 75.9% | 88.3% | -3.2% (inactive) | 7.58% (inactive)
CCOC(=O)C1CCCN(C(=O)c2ccc3c(=O)n(CCOC)c(=S)[nH]c3c2)C1 (stereo not given) | 94% | 83% (inactive) | 94% (inactive) | 80.6% (inactive) | 88.6% (inactive) | 11.5% (inactive) | 77.1% | 88.6% | -4.8% (inactive) | -0.33% (inactive)
O=C(Nc1c(-c2ccccc2)nc2ccccn12)c1ccco1 | 95% | 106% (inactive) | 95% (inactive) | 109% (inactive) | 103% (inactive) | 16.5% (inactive) | 86.9% | 103% | -0.92% (inactive) | -4.55% (inactive)
COc1ccc2nc3oc(C(=O)N4CCCCC4)cc3cc2c1 | 98% | 90.5% (inactive) | 98% (inactive) | 86.5% (inactive) | 86.7% (inactive) | 2.71% (inactive) | 83.9% | 86.7% | -5.26% (inactive) | -3.67% (inactive)
CCOC(=O)c1[nH]c(C)c(C(=O)N2CCN(c3ccc(F)cc3)CC2)c1C | 107% | 84% (inactive) | 107% (inactive) | 107% (inactive) | 92.3% (inactive) | 2.1% (inactive) | 90.2% | 92.3% | -2.37% (inactive) | -4.44% (inactive)
